# Data as given in ChEMBL document CHEMBL5046219, “Optimization of N-Phenylpropenoyl-l-amino Acids as Potent and Selective Inducible Nitric Oxide Synthase Inhibitors for Parkinson's Disease” (J Med Chem, 2021).
# Activity calls are given as the source filed them. The calls are words filed in the database; no cut-off is given here.
# Legend:
# [1] = Cmax in Balb/c mouse brain at 30 mg/kg, po administered as single dose measured upto 24 hrs by LC-MS analysis; type: ADME, organism-based; parameters: route oral, dose 30 mg/kg, time <=24
# How it was run: (§1)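 Male BALB/c mice were fasted 16 h and then given a single intragastric dose of 30 mg/kg. Blood and brain were collected after decapitation at 5, 10, 15 and 30 min and at 1, 2, 6, 8, 12 and 24 h. Plasma was obtained by centrifugation and brains were homogenized in saline. Samples underwent methanol protein precipitation and single-quadrupole LC-MS on a C18 column at 30 °C, using isocratic 40% acetonitrile with 0.1% formic acid.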
# Nitric oxide synthase 3 = molecular target: T1, Nitric oxide synthase 3 (Homo sapiens, UniProt P29474); test: Inhibition of human eNOS assessed as reduction in L-[3H]-citrulline level using L-[3H]-arginine as substrate incubated for 1 hr
# T1 sequence (P29474 whole entry): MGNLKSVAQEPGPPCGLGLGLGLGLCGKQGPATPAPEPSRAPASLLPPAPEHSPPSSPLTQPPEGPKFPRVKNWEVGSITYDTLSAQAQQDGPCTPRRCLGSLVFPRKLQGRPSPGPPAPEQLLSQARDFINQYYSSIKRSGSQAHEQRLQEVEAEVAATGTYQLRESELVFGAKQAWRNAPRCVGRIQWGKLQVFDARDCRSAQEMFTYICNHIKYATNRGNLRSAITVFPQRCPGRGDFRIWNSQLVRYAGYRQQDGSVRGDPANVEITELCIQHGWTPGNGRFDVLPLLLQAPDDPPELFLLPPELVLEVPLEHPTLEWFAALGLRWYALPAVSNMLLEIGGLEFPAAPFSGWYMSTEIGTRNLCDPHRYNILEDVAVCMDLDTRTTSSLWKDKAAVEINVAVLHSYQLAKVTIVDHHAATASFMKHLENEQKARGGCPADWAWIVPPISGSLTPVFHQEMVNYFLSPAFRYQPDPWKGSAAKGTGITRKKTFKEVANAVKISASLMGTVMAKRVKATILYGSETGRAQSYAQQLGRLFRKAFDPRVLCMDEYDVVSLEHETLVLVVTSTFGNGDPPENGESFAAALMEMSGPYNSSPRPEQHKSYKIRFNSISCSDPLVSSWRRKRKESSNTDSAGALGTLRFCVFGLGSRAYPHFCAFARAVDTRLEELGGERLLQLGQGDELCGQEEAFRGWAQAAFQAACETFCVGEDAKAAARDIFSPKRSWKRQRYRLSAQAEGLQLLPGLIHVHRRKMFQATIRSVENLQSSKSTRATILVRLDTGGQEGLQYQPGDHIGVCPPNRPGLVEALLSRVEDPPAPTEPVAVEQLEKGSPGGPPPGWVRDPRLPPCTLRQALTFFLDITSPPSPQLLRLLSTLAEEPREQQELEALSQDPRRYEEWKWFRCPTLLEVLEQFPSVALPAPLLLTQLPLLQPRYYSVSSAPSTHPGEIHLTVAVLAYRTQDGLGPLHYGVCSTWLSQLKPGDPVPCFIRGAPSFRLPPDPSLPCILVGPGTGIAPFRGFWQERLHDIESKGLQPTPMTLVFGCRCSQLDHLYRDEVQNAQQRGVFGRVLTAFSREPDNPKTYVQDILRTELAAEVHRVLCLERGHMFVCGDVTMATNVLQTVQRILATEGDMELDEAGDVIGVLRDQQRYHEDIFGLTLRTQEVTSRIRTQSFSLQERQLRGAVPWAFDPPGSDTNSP
# [2] = Half life in Balb/c mouse brain at 30 mg/kg, po administered as single dose measured upto 24 hrs by LC-MS analysis; type: ADME, organism-based; how it was run: as §1
# [3] = Effective permeability of compound in PBS buffer at pH 7.4 at 200 uM incubated for 17 hrs by PAMPA-BBB assay; type: ADME; conditions: read-out: Peff
# How it was run: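 PAMPA-BBB: the donor filter was coated with porcine brain lipid (20 mg/mL in dodecane). Compound was loaded at 200 μM in 10 mM PBS pH 7.4, with PBS as acceptor. Plates were incubated 17 h at 25 °C in saturated humidity with 100 rpm orbital shaking. Donor and acceptor concentrations were read by UV and Pe was calculated from the flux equation. Values are the mean of triplicates with SD.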
# Nitric oxide synthase 1 = Nitric oxide synthase 1 (Homo sapiens, UniProt P29475); test: Inhibition of human nNOS assessed as reduction in L-[3H]-citrulline level using L-[3H]-arginine as substrate incubated for 1 hr
# [4] = Cmax in Balb/c mouse blood at 30 mg/kg, po administered as single dose measured upto 24 hrs by LC-MS analysis; type: ADME, organism-based; parameters: route oral, dose 30 mg/kg, time <=24; how it was run: as §1
# [5] = Half life in Balb/c mouse blood at 30 mg/kg, po administered as single dose measured upto 24 hrs by LC-MS analysis; type: ADME, organism-based; how it was run: as §1
# [6] = AUC (0 to infinity) in Balb/c mouse brain at 30 mg/kg, po administered as single dose measured upto 24 hrs by LC-MS analysis; type: ADME, organism-based; parameters: route oral, dose 30 mg/kg, time <=24; how it was run: as §1
# Homo sapiens = species on record: Homo sapiens; test: Selectivity ratio of IC50 for human eNOS to IC50 for human iNOS
# How it was run: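 Human iNOS, eNOS or nNOS was incubated 1 h at 37 °C in 50 mM HEPES with 10 nM [3H]arginine and [14C]citrulline internal standard. Cofactors were NADP⁺, G6P, G6P dehydrogenase, MgCl2, FAD, FMN and BH4. eNOS and nNOS reactions also contained 25 nM calmodulin, 0.5 mM CaCl2 and 3.5 mM glutathione. Reactions were stopped with MES and passed through cation exchange resin, and [3H]citrulline was counted. Background was set with 10 μM AMT. IC50 values came from eight concentrations (0.01–10 μM), in three repeated experiments.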
# [7] = molecular target: Nitric oxide synthase, inducible (Homo sapiens, UniProt P35228); test: Inhibition of human iNOS assessed as reduction in L-[3H]-citrulline level using L-[3H]-arginine as substrate incubated for 1 hr
# [8] = AUC (0 to infinity) in Balb/c mouse blood at 30 mg/kg, po administered as single dose measured upto 24 hrs by LC-MS analysis; type: ADME, organism-based; parameters: route oral, dose 30 mg/kg, time <=24; how it was run: as §1
# [9] = molecular target: Nitric oxide sythases; iNOS & nNOS (Homo sapiens) (UniProt P29475+P35228); test: Selectivity ratio of IC50 for human nNOS to IC50 for human iNOS; type: protein assay
# How it was run: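 Human nNOS and human iNOS each converting [³H]arginine (10 nM) to [³H]citrulline, with [¹⁴C]citrulline (80−120 nM) as internal standard, in 50 mM HEPES at 37 °C for 1 h. Cofactors were NADP⁺, G6P/G6PDH, MgCl₂, FAD, FMN and BH₄; nNOS also had calmodulin, CaCl₂ and glutathione. Eight concentrations (0.01−10 μM). Stopped with MES, passed over cation-exchange resin, filtrate counted. Background set with 10 μM AMT. Each IC50 from a curve, repeated three times.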
# BV-2 = test: Anti-neuroinflammation in mouse BV-2 cells assessed as inhibition of LPS-induced NO production at 1 uM preincubated for 6 hrs followed by LPS addition measured after 24 hrs by Griess reagent based assay; type: functional
# How it was run: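 BV-2 murine microglia were grown in DMEM with 10% FBS at 37 °C and 5% CO2, then seeded at 5 × 10³ cells/well. After 24 h, compound was added at 1 μM. LPS (500 ng/mL) followed 6 h later. After a further 24 h, medium was collected and NO was read at 540 nm with a colorimetric NO detection kit.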
# Sequence of Nitric oxide synthase, inducible (P35228 whole entry): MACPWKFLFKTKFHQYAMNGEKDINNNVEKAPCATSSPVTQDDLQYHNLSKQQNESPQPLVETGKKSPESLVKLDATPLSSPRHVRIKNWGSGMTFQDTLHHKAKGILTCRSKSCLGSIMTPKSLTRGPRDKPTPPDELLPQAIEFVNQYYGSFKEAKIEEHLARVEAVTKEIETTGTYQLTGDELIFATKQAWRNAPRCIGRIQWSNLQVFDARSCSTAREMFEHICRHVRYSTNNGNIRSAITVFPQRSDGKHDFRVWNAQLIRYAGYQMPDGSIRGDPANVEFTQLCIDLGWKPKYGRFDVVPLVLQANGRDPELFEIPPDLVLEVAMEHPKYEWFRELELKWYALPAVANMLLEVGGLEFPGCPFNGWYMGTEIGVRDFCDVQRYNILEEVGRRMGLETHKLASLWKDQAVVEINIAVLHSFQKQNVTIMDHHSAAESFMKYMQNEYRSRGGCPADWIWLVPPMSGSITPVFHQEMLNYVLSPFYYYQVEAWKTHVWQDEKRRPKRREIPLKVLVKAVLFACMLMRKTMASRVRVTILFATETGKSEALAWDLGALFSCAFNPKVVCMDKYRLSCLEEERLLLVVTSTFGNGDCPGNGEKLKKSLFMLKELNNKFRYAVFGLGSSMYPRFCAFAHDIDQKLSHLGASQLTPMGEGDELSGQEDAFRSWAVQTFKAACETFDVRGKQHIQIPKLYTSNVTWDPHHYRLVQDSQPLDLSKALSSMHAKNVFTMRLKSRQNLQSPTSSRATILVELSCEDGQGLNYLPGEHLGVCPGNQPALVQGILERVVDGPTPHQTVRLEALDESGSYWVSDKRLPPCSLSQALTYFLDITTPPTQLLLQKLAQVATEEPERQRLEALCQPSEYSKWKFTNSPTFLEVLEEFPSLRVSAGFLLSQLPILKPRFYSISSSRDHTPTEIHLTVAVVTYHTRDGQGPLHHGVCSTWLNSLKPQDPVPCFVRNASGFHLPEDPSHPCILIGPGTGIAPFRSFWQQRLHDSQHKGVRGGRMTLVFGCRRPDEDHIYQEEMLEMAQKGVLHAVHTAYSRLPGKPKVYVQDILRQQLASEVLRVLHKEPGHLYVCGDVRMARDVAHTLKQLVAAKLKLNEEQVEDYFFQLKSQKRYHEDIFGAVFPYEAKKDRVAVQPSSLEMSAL
# Sequence of Nitric oxide synthase 1 (P29475 whole entry): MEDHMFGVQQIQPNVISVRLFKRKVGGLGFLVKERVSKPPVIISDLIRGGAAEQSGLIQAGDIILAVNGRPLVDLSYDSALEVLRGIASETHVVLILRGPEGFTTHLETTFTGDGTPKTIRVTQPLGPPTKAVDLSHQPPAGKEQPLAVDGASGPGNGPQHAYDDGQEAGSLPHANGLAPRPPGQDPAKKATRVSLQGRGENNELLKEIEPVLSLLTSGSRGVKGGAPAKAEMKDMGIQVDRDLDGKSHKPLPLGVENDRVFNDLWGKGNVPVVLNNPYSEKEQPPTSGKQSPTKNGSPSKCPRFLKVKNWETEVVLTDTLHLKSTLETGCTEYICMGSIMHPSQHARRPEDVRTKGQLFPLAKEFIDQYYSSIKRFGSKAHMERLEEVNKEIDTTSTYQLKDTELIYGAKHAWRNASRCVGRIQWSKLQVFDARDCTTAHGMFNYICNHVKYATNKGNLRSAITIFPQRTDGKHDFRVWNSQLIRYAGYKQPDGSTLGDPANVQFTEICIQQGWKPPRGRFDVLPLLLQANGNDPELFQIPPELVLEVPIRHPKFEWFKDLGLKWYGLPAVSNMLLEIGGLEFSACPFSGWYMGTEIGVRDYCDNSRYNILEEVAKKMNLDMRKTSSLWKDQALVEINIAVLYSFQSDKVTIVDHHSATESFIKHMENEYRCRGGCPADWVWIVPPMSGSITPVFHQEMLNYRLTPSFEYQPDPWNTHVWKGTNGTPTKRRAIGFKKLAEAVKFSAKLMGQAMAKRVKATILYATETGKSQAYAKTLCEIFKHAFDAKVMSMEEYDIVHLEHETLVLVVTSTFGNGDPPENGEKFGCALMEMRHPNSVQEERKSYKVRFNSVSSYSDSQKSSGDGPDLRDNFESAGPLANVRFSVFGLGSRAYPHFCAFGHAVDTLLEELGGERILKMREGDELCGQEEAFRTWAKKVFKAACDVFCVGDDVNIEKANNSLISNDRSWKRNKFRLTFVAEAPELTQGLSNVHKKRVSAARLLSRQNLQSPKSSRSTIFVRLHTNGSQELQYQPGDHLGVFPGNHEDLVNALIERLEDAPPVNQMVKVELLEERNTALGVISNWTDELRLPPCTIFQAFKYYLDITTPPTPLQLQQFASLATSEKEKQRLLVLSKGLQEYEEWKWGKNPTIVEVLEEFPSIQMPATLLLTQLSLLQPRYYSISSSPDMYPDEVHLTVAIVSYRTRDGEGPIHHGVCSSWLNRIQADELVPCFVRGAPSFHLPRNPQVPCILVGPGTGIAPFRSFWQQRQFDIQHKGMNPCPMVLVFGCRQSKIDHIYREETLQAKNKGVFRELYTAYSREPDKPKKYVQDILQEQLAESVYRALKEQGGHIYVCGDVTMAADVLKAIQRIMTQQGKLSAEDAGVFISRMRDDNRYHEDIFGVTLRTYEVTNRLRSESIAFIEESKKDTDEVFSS
# Sequence of Nitric oxide sythases; iNOS & nNOS (Homo sapiens) (P29475 whole entry, looked up): as the sequence (P29475 whole entry) above
# Sequence of Nitric oxide sythases; iNOS & nNOS (Homo sapiens) (P35228 whole entry, looked up): as the sequence (P35228 whole entry) above
Cmax [1],IC50 (Nitric oxide synthase 3),half-life [2],"Papp at 17 h, 200 µM [3]",IC50 (Nitric oxide synthase 1),Cmax [4],half-life [5],AUC(0-inf) [6],Ratio IC50 (Homo sapiens),IC50 [7],AUC(0-inf) [8],Ratio IC50 [9],Structure (SMILES),Activity (BV-2)
40.2 ng/mL,46.6 µM,0.9 h,1.23 ×10⁻⁶ cm/s,40.3 µM,1000 ng/mL,1.2 h,567 ng·h/mL,52,0.892 µM,3450 ng·h/mL,45,COc1cc(/C=C/C(=O)N[C@H](Cc2ccc(O)cc2)C(=O)O)ccc1O,
,164 µM,,,149 µM,,,,165,0.993 µM,,149,O=C(/C=C/c1ccc(Cl)c(Cl)c1)N[C@@H](Cc1ccc(F)cc1)C(=O)O,Active
,29.7 µM,,,29.6 µM,,,,39,0.765 µM,,39,CC(C)C[C@H](NC(=O)/C=C/c1ccc(Cl)c(Cl)c1)C(=O)O,Active
,,,3.18 ×10⁻⁶ cm/s,,,,,,,,,CC(=N)NCc1cccc(CN)c1 [1400W],
,147 µM,,,126 µM,,,,180,0.82 µM,,153,O=C(/C=C/c1ccccc1Cl)N[C@@H](Cc1ccc(F)cc1)C(=O)O,Active
